STAT1 activator – STAT1 signaling activators, primary screen, cell-based, HTS, luciferase reporter | NIH 3T3 STAT1-luciferase reporter, IFN-gamma, luminescence; 100% = IFN-gamma alone, no compound | activation (% of control), % at 5.5 µM | 200,000 tested, 2.6% active;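 active = activation above the screen-wide mean activation plus 3 SD, cut at about 130% in these data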;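 note: raw ratio to IFN-gamma control signal so 100% means no change and 0% no light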
STAT3 inh-1 – IL-6 driven STAT3 reporter inhibitors, primary screen, U3A cells, luciferase, luminescence, MLSCN library; IL-6 STAT3-luciferase reporter; host cell line lacks STAT1; inhibition, % at 5.5 µM; 190,000 tested, 0.89% active;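 active = inhibition above the mean inhibition across all screened compounds plus 3 SD, cut at about 44% in these data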;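 note: 0% = DMSO only wells and 100% = 100 µM nifuroxazide control wells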
STAT1 inh – STAT1 signaling inhibitors, primary screen, cell-based, HTS, luciferase reporter. NIH 3T3 STAT1-luciferase reporter, IFN-gamma, luminescence. inhibition, % at 5.5 µM. 200,000 tested, 0.35% active. AID 920, 2007;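 active = inhibition above a set limit, the mean inhibition across all tested compounds plus 3 SD, cut at about 34% in these data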;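 note: 0% = IFN-gamma with DMSO and 100% = IFN-gamma with 300 µM nifuroxazide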
STAT3 act – IL-6 driven STAT3 reporter potentiators, primary screen, U3A cells, luciferase, luminescence, MLSCN library; IL-6 STAT3-luciferase reporter; 100% = signal with IL-6 EC80 alone; activation (% of control), % at 5.6 µM; 190,000 tested, 0.91% active; AID 871, 2007;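 active = activation above the screen-wide mean of compound activation plus 3 SD, cut at about 130% in these data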;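 note: 0% = background luminescence of wells with medium and substrate only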
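Material: STAT3-luciferase reporter U3A cells. Controls: IL-6-treated wells, 100% activation. Read-out: % activation versus median of IL-6-stimulated wells. Probe or stimulus: IL-6 stimulus at 33 ng/mL final. Timing: compound 1 h, then IL-6 6 h at 37 °C. Signal: reporter luminescence signal.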
NF-kB expr up – activators of NF-kB expression in neurons, primary screen, cell-based, HTS; human neuronal cells, NF-kB reporter expression; stronger effect = higher value; fold change at 12.5 µM; 190,000 tested, 1.6% active; AID 1239, 2008; in the data active = fold change above about 3.3
APP 5'UTR act – activators of APP 5'UTR luciferase reporter, primary screen, SH-SY5Y cells; SH-SY5Y APP 5'UTR luciferase reporter, luminescence; zero percent = DMSO vehicle wells; activation, % at 2 µM; 190,000 tested, 1% active;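 active = activation above a set limit, based on mean plus 3 SD of controls, cut at about 140% in these data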
STAT3 inh-2 – STAT3 reporter inhibitors, retest of hits, confirmation, U3A cells, luciferase, luminescence | IL-6 STAT3 luciferase reporter; cell line lacks STAT1 | shares compounds with STAT3 inh-1 | 1,200 tested, 45% active | inhibition, % at 5.7 µM | AID 1265, 2008;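 active = inhibition above the hit cutoff computed for the primary STAT3 screen, cut at about 44% in these data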;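 note: 0% = IL-6 plus DMSO and 100% = IL-6 plus nifuroxazide control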
NFkB inh 2 – NF-kB reporter inhibitors in human cells, confirmation, counter-screen for STAT3 inhibitor project, cell-based, HEK293T, luciferase, TNF-alpha stimulus | TNF-alpha induced | inhibition, % at 5.7 µM | 1,200 tested, 36% active | shares compounds with STAT3 inh-1;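 active = inhibition above the mean of solvent-only control wells plus 3 SD, cutoff set per campaign, cut at about 13% in these data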;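 note: 0% = TNF-alpha with DMSO and 100% = TNF-alpha with MG high control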
STAT1 inh STAT3c – STAT1 reporter inhibitors, IFN-gamma induced, confirmation, counter-screen for STAT3 inhibitor project, cell-based, NIH 3T3, luciferase luminescence; shares compounds with STAT3 inh-1; NIH 3T3 STAT1-luciferase reporter; 1,200 tested, 27% active; inhibition, % at 5.7 µM;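 active = inhibition above the mean plus 3 SD of solvent-only control wells, limit set per screening run, cut at about 16% in these data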;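 note: 0% = DMSO with IFN-gamma and 100% = nifuroxazide control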
Numbers without * were called inactive; x = no result given. Most compounds without a hit are left out; they make up all but 4.9% or so of the library.

SMILES | STAT1 activator | STAT3 inh-1 | STAT1 inh | STAT3 act | NF-kB expr up | APP 5'UTR act | STAT3 inh-2 | NFkB inh 2 | STAT1 inh STAT3c
Cc1csc(N/N=C/c2ccccn2)n1 | 74 | 53* | 28 | 59 | 1.5 | 127 | 20 | 10 | -42
Fc1ccc2[nH]c3c(N4CCN(c5ccccc5)CC4)ncnc3c2c1 | 76 | 42 | 27 | 69 | 0.61 | -6 | x | x | x
CC1CCC2(CC1)NC(=O)N(Cc1cccc(C(F)(F)F)c1)C2=O (configuration not stated) | 94 | -6 | 8 | 110 | 0.91 | -7 | x | x | x
COc1cc(OC)cc(C(=O)NCCCN2CCN(CCCNC(=O)c3cc(OC)cc(OC)c3)CC2)c1 | 99 | -13 | 2 | 108 | 0.91 | 8 | x | x | x
COC(=O)c1ccc(-c2nc3ccccc3[nH]2)cc1 | 122 | 52* | -23 | 57 | 7.1* | 131 | 22 | -23 | -91
CCS(=O)(=O)c1ccc(N=Nc2ccc(O)c3ncccc23)c(OC)c1 | 104 | 55* | -2 | 56 | 0.8 | -63 | 16 | -5 | -18
COc1ccc(CNC(=O)c2cc3c(C)nc4ccccc4c3o2)c(OC)c1 | 73 | 79* | 30 | 39 | 0.65 | 7 | 60* | 15* | 20*
CN(c1ccc(C(=O)N2CCN(Cc3ccc4c(c3)OCO4)CC2)cc1)S(=O)(=O)c1ccccc1 | 93 | 49* | 8 | 60 | 0.79 | 7 | 41 | 11 | 6
Cc1ccc(Cc2nc(-c3cccnc3)no2)cc1 | 103 | 4 | -3 | 96 | 1.4 | -13 | x | x | x
CCOc1ccc(/C=N/Nc2ccccn2)cc1 | 107 | 50* | -8 | 61 | 8.2* | 182* | 7 | -28 | -112
O=C(Cc1cccc(C(F)(F)F)c1)NCC(c1ccco1)N1CCCCC1 (configuration not stated) | 94 | -1 | 3 | 105 | 1 | 1 | x | x | x
O=C(Nc1nc2ccccc2[nH]1)c1ccc([N+](=O)[O-])cc1 | 116 | 55* | -19 | 56 | 3 | 190* | 16 | -19 | -92
O=C(COc1ccc(Cl)cc1Cl)Nc1ccc(Cl)cn1 | 142* | 66* | -43 | 48 | 4.5* | 181* | 33 | -22 | -94
Cc1cc(NC(=O)c2cc(-c3ccco3)on2)nn1Cc1ccc(Cl)cc1 | 101 | 63* | -2 | 52 | 1.2 | -15 | 58* | 13* | -8
Cc1cc(C(=O)CSc2nnnn2-c2ccc(O)cc2)c(C)n1Cc1ccc2c(c1)OCO2 | 98 | -2 | 3 | 105 | 0.51 | -21 | x | x | x
COC(=O)c1ccc(COC(=O)c2[nH]c(C)c(C(C)=O)c2C)o1 | 79 | 47* | 24 | 62 | 0.88 | -1 | 52* | 11 | 5
CCOc1ccccc1C(=O)Nc1nn[nH]n1 | 98 | 0 | 0 | 104 | 1.1 | 12 | x | x | x
N/C(=N\OC(=O)c1cccc(Cl)c1)c1ccccn1 | 77 | 74* | 25 | 39 | 5.3* | 166* | -5 | -29 | -87
FC(F)(F)c1ccc(N2CCN(c3cc(-c4ccccc4)nc4ncnn34)CC2)nc1 | 85 | 48* | 16 | 65 | 1.2 | 13 | 46* | 15* | 27*
Cc1ccsc1/C=N/Nc1nc(=O)[nH]nc1C | 71 | 53* | 30 | 58 | 2.1 | 57 | 18 | -10 | -8
COCCn1c(C)cc(C(=O)COC(=O)c2ccc[nH]c2=O)c1C | 75 | 48* | 28 | 59 | 0.29 | -1 | 2 | -4 | -14
Cc1nn(C)c(C)c1/C=C/C(=O)c1ccc(Cl)cc1Cl | 76 | 66* | 25 | 46 | 1.8 | -4 | 65* | 13* | 16
CC(C)CC(COCc1ccc(Cl)cc1)N1CCN(C(=O)c2cccc(C(F)(F)F)c2)CCC1=O (configuration not stated) | 95 | -2 | 5 | 99 | 1.1 | 13 | x | x | x
Cc1ccc(C2(c3ccc(C)cc3)CC2C(=O)NCc2cccnc2)cc1 (configuration not stated) | 96 | -1 | 4 | 104 | 1.3 | -9 | x | x | x
CC(C)(C)c1ccc(C(=O)Nc2cccc3c(=O)[nH][nH]c(=O)c23)cc1 | 94 | 67* | 7 | 43 | 1.8 | 91 | -6 | 3 | -21
SMILES | STAT1 activator | STAT3 inh-1 | STAT1 inh | STAT3 act | NF-kB expr up | APP 5'UTR act | STAT3 inh-2 | NFkB inh 2 | STAT1 inh STAT3c
O=C(O)/C=C/c1cccc(OCc2ccccc2)c1 | 109 | -2 | -10 | 104 | 1.4 | 7 | x | x | x
CC(C)NC(=O)C(=O)NNC(=O)CCc1ccccc1 | 103 | 4 | -4 | 100 | 1.1 | 3 | x | x | x
Cn1cnnc1SC/C(O)=C(\C#N)c1nc2ccccc2[nH]1 | 94 | -4 | 7 | 103 | 1.1 | -8 | x | x | x
CC(=O)Nc1ccc(C(=O)Nc2nc(-c3cccnc3)cs2)cc1 | 95 | 4 | 4 | 104 | 0.9 | 19 | x | x | x
COC(=O)NC(C)N1C(=O)C2C3C=CC(C3)C2C1=O (configuration not stated) | 99 | 15 | -1 | 94 | 1.1 | 26 | x | x | x
Cc1ccnc(NC(=O)COc2ccccc2[N+](=O)[O-])c1 | 108 | 48* | -12 | 64 | 1.1 | 150* | 17 | -30 | -101
CN(C)/C=C/C(=O)c1ccc(Cl)s1 | 104 | 6 | -6 | 99 | 1.4 | 6 | x | x | x
O=S(=O)(Nc1ccccn1)c1cccs1 | 106 | 2 | -9 | 100 | 1 | 18 | x | x | x
CC(=O)NCc1nc2ccccc2n1Cc1ccccc1C | 95 | 5 | 6 | 100 | 1 | 0 | x | x | x
O=C(Nc1ccc(NC(=O)C2CCCCC2)cn1)c1ccco1 | 140* | 62* | -44 | 48 | 4.6* | 112 | 30 | -23 | -62
COC(=O)c1c(NC(=O)C2CC2)sc(C(=O)Nc2ccccc2)c1C | 115 | -5 | -16 | 103 | 1.5 | 33 | x | x | x
Cc1ccc(-n2c(-c3ccccc3)c[n+]3c2CCc2ccccc2-3)c(C)c1 | 74 | 66* | 28 | 47 | 0.76 | 27 | 60* | -2 | 25*

Source: PubChem (several laboratories)
